“Also recorded” adds a separate entry of the source. Where two headings read alike, the source gives them in different places.
Assays:
[1] = cited from earlier work
[2] = system: centrin 2 (Cetn2); assay: Yeast two-hybrid; assay type: binding, mouse; details: LexA and VP16 fusions, lacZ reporter, X-gal
Procedure, shortened: (§1)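 Mouse coding sequences (from brain cDNA) were cloned as galactose-inducible LexA and VP16 fusions and co-transformed into S260 yeast, selected on glucose Trp−/Ura− plates. Colonies on filters were switched to galactose for induction, then assayed for lacZ with X-gal. Autoactivation was checked against LexA/VP16 control vectors. Blue within 1 h was scored positive; blue at 2–4 h was scored weak.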

[3] = system: CaM; details: ref Putkey et al., 2008; cited from earlier work
[4] = system: calcineurin B (CnB); assay: Yeast two-hybrid; assay type: binding, mouse; details: LexA and VP16 fusions, lacZ reporter, X-gal
Procedure, shortened: as §1

[5] = system: calmodulin-Sepharose; assay: CaM-Sepharose pulldown of Myc-tagged proteins expressed in COS-7 cells; assay type: binding; details: for CaM-Sepharose pulldown, calcium-replete: 5mM CaCl2; for CaM-Sepharose pulldown, calcium-replete / CaM-Sepharose pulldown, calcium-poor: TX-buffer pH 6.9, overnight at 4°C, anti-Myc western blot; for calcium dependence of CaM binding / overall CaM binding: 5mM CaCl2 or 5mM EGTA, summary in Discussion; for CaM-Sepharose pulldown, calcium-poor: 5mM EGTA
Procedure, shortened: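 Myc-tagged mouse constructs (from brain cDNA) were expressed in COS-7 cells, grown in DMEM/10% FBS at 37°C and transfected at 80% confluency with 3 μg plasmid. After 48 h, cells were lysed 30 min at 4°C in TX-buffer (50 mM Tris-HCl pH 6.9, 0.5% Triton X-100, protease inhibitors). Cleared lysate was incubated overnight at 4°C with CaM-Sepharose, then washed 3× and detected by SDS-PAGE/anti-Myc (9E10) western blot with ECL.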

[6] = system: calneuron 1 (Caln1); assay: Yeast two-hybrid; assay type: binding, mouse; details: LexA and VP16 fusions, lacZ reporter, X-gal
Procedure, shortened: as §1

[7] = system: calmodulin-like 4 (Calml4); assay: Yeast two-hybrid; assay type: binding, mouse; details: LexA and VP16 fusions, lacZ reporter, X-gal
Procedure, shortened: as §1

Substance	structure in solution ([1]; NMR and circular dichroism, ref Dickerson, 2004, Dickerson et al., 2006, Kleerekoper and Putkey, 2009)	interaction with Cetn2 in Y2H [2]	role of acidic region (EEFDIDMDAPETE) in CaM binding [3]	interaction with CnB in Y2H [4]	CaM-Sepharose pulldown, calcium-replete [5]	calcium dependence of CaM binding / overall CaM binding [5]	CaM-Sepharose pulldown, calcium-poor [5]	interaction with Caln1 in Y2H [6]	interaction with Calml4 in Y2H [7]	structure in solution ([1]; ref Cui et al., 2003, Ran et al.)
PEP-19: calmodulin binding IQ motif protein, 62 amino acids	disordered in solution although it has a propensity to helix formation	no binding was detected	dispensable for CaM binding	no binding was detected	associate weakly in high calcium; also recorded: interacted weakly or not at all with CaM-Sepharose under calcium-replete conditions	binds preferentially to calcium-free CaM	bind to CaM-Sepharose in calcium-poor (Eg) conditions; also recorded: bind CaM in low calcium conditions	no binding was detected	no binding was detected	
neurogranin: calpacitin IQ motif protein, 78 amino acids		no binding was detected		no binding was detected	associate weakly in high calcium	strong CaM binder	bind to CaM-Sepharose in calcium-poor (Eg) conditions; also recorded: bind CaM in low calcium conditions	no binding was detected	no binding was detected	disordered in solution

— PMC3371134 (Journal of Neurochemistry, 2012)
